# Tests used:
# [1] = biological target: T1, S-adenosylmethionine decarboxylase proenzyme (Homo sapiens, UniProt P17707); experiment: Inhibition of recombinant human N-terminal His6-tagged AdoMetDC expressed in Escherichia coli BL21/DE3 cells at pH 7.2 by RapidFire-MS-based enzyme activity assay
# T1 sequence (P17707 whole entry): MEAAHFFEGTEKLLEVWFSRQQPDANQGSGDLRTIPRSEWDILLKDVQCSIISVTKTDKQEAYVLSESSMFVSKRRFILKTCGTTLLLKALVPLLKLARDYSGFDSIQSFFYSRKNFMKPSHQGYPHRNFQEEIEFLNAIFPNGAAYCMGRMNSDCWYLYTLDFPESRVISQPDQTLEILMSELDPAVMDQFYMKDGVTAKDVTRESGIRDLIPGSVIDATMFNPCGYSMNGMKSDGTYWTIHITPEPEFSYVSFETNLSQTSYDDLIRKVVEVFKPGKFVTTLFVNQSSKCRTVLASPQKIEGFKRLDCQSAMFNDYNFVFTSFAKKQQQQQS
# [2] = test system: Trypanosoma brucei; experiment: Inhibition of recombinant Trypanosoma brucei N-terminal His6-tagged AdoMetDC/prozyme hetrodimer expressed in Escherichia coli BL21/DE3 cells at 180 uM at pH 7.2 by RapidFire-MS-based enzyme activity assay
# In short: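 Steady-state decarboxylation of S-adenosyl-L-methionine by purified TbAdoMetDC/prozyme at pH 7.2; decarboxylated AdoMet product read by RapidFire–MS. Inhibitor added from DMSO to 2% final DMSO. Percent inhibition reported at the top tested concentration when mean inhibition stayed below 50%; triplicate.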
# [3] = Inhibition of recombinant Trypanosoma brucei N-terminal His6-tagged AdoMetDC/prozyme hetrodimer expressed in Escherichia coli BL21/DE3 cells at pH 7.2 by RapidFire-MS-based enzyme activity assay
# [4] = biological target: T2, S-adenosylmethionine decarboxylase proenzyme (Homo sapiens) (UniProt P17707); experiment: Inhibition of recombinant human N-terminal His6-tagged AdoMetDC expressed in Escherichia coli BL21/DE3 cells at 180 uM at pH 7.2 by RapidFire-MS-based enzyme activity assay
# T2 sequence (whole entry): T1 sequence (P17707 whole entry)
smiles,measurement,setting,value
Cc1cc(Nc2cccc(S(F)(F)(F)(F)F)c2)nc(N)n1,IC50,[1],> 180 µM
same,inhibition,[2],23%
Cc1cc(Nc2cc(Cl)cc(-c3cnn(C)c3)c2)nc(N)n1,IC50,[1],> 180 µM
same,IC50,[3],164 µM
Cc1cc(Nc2cc(Cl)cc(C#N)c2)nc(N)n1,IC50,[3],3.9 µM
same,inhibition,[4],29%
CCc1cc(Nc2cc(Cl)cc(Cl)c2)nc(N)n1,IC50,[3],3 µM
same,inhibition,[4],36%
Cc1cc(Nc2cc(Cl)c(C)c(Cl)c2)nc(N)n1,IC50,[1],> 63 µM
same,IC50,[3],20 µM
Nc1nc(Nc2cc(Cl)cc(Cl)c2)cc(C(F)(F)F)n1,IC50,[1],> 180 µM
same,IC50,[3],> 180 µM
CNc1nc(C)cc(Nc2cc(Cl)cc(Cl)c2)n1,IC50,[1],> 63 µM
same,IC50,[3],> 63 µM
CCc1ccc(Nc2cc(C)nc(N)n2)cc1,IC50,[1],> 180 µM
same,IC50,[3],> 180 µM
Cc1cc(Nc2cc(Cl)cc(-c3ccsc3)c2)nc(N)n1,IC50,[3],26 µM
same,inhibition,[4],30%
Cc1cc(Nc2cc(Cl)cc(-c3ccc(Cl)c(Cl)c3)c2)nc(N)n1,IC50,[1],> 180 µM
same,IC50,[3],102 µM
Cc1cc(Nc2cc(Br)cc(OCC(C)C)c2)nc(N)n1,IC50,[1],> 180 µM
same,IC50,[3],11 µM
Cc1cc(Nc2cc(Br)cc(S(F)(F)(F)(F)F)c2)nc(N)n1,IC50,[1],> 180 µM
same,IC50,[3],8.7 µM
Cc1cc(Nc2cc(Cl)c(N(C)C)c(Cl)c2)nc(N)n1,IC50,[1],> 180 µM
same,IC50,[3],> 180 µM
Cc1cc(NCCc2cc(Cl)cc(Cl)c2)nc(N)n1,IC50,[3],28 µM
same,inhibition,[4],29%
Cc1cc(Nc2cc(Cl)cc(-c3ccc(Cl)cc3)c2)nc(N)n1,IC50,[1],> 63 µM
same,IC50,[3],1.7 µM
COc1ccc(-c2cc(Cl)cc(Nc3cc(C)nc(N)n3)c2)cc1,IC50,[1],> 180 µM
same,IC50,[3],2.3 µM
Cc1cc(N)cc(Nc2cc(Cl)cc(Cl)c2)n1,IC50,[1],> 180 µM
same,inhibition,[2],24%
CSc1cccc(Nc2cc(C)nc(N)n2)c1,IC50,[3],149 µM
same,inhibition,[4],23%
Cc1cc(Nc2cc(Cl)c(Oc3ccccc3)c(Cl)c2)nc(N)n1,IC50,[1],> 180 µM
same,inhibition,[2],38%
Cc1cc(Nc2cc(Cl)cc(-c3ccc(F)cc3)c2)nc(N)n1,IC50,[1],> 21 µM
same,IC50,[3],1.1 µM
Cc1cc(Nc2cc(Br)c(F)c(Br)c2)nc(N)n1,IC50,[3],1.6 µM
same,inhibition,[4],43%
Cc1cc(Nc2cc(Cl)c(O)c(Cl)c2)nc(N)n1,IC50,[1],> 180 µM
same,inhibition,[2],33%
Cc1cc(Nc2cc(F)cc(F)c2)nc(N)n1,IC50,[1],> 180 µM
same,IC50,[3],180 µM
Cc1cc(Sc2cc(Cl)cc(Cl)c2)nc(N)n1,IC50,[1],> 180 µM
same,IC50,[3],> 180 µM
Cc1cc(Nc2cc(Cl)c(N3CCOCC3)c(Cl)c2)nc(N)n1,IC50,[1],> 180 µM
same,IC50,[3],> 180 µM
Cc1cc(Nc2cc(-c3ccccc3)cc(-c3ccccc3)c2)nc(N)n1,IC50,[1],> 180 µM
same,IC50,[3],> 180 µM
Cc1cc(Nc2cc(C(=O)O)cc(C(=O)O)c2)nc(N)n1,IC50,[1],> 180 µM
same,IC50,[3],> 180 µM
Cc1cc(Nc2cc(C(=O)Nc3cc(Cl)cc(Cl)c3)cc(C(=O)Nc3cc(Cl)cc(Cl)c3)c2)nc(N)n1,IC50,[1],> 180 µM
same,IC50,[3],> 180 µM
Cc1cc(Nc2cc(Cl)cc(-c3ccc4c(c3)OCO4)c2)nc(N)n1,IC50,[1],> 21 µM
same,IC50,[3],6.2 µM
COC(=O)c1cc(Nc2cc(C)nc(N)n2)cc(C(=O)OC)c1,IC50,[1],> 180 µM
same,inhibition,[2],40%
Cc1cc(Nc2cc(Cl)cc(-c3ccc(N(C)C)cc3)c2)nc(N)n1,IC50,[1],> 180 µM
same,inhibition,[2],34%
Cc1cc(Nc2cc(Cl)cc(Cl)c2)nc(N(C)C)n1,IC50,[1],> 180 µM
same,IC50,[3],> 180 µM
CCc1cc(Nc2cc(C)nc(N)n2)cc(-c2ccc(F)cc2)c1,IC50,[1],> 180 µM
same,IC50,[3],2.7 µM
Cc1cc(Nc2cc(Cl)cc(-c3cncnc3)c2)nc(N)n1,IC50,[1],> 180 µM
same,IC50,[3],> 180 µM
Nc1cnccc1Nc1cc(Cl)cc(Cl)c1,IC50,[1],> 180 µM
same,inhibition,[2],21%
Cc1cc(Nc2cc(Cl)cc(-c3ccc(C(F)(F)F)cc3)c2)nc(N)n1,IC50,[1],> 21 µM
same,IC50,[3],4.7 µM
Cc1cc(Nc2cc(S(C)(=O)=O)cc(S(C)(=O)=O)c2)nc(N)n1,IC50,[3],1.5 µM
same,inhibition,[4],39%
Cc1cc(NCc2cc(Cl)cc(Cl)c2)nc(N)n1,IC50,[1],> 180 µM
same,IC50,[3],139 µM
Cc1cc(C)cc(Nc2cc(C)nc(N)n2)c1,IC50,[1],> 180 µM
same,IC50,[3],141 µM
Cc1cc(Nc2ccc(C(F)(F)F)cc2)nc(N)n1,IC50,[1],> 180 µM
same,IC50,[3],> 180 µM
Cc1cc(Nc2cc(Cl)cc(-c3ccc(O)cc3)c2)nc(N)n1,IC50,[1],> 180 µM
same,IC50,[3],143 µM
Cc1cc(Nc2cc(Cl)cc(-c3cc(C(F)(F)F)cc(C(F)(F)F)c3)c2)nc(N)n1,IC50,[1],> 180 µM
same,IC50,[3],28 µM
Cc1cc(Nc2cc(Cl)cc(C(F)(F)F)c2)nc(N)n1,IC50,[3],3.9 µM
same,inhibition,[4],39%

# — ChEMBL document CHEMBL4033778, “Species-Selective Pyrimidineamine Inhibitors of Trypanosoma brucei S-Adenosylmethionine Decarboxylase” (J Med Chem, 2018)
